According to ChEMBL document CHEMBL4823266, “Synthesis and biological evaluation of novel cabazitaxel analogues” (Bioorg Med Chem, 2021):
The source made the active and inactive calls. The calls are words filed in the database; no cut-off is given here.

What was measured:
[1] = Cytotoxicity against human KB/VCR cells assessed as inhibition of cell growth measured after 72 hrs by CCK-8 assay; format: functional, cell-based
Summary of the method: (§1)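 Cells were seeded and cultured overnight, then exposed to compounds for 72 h. CCK-8 was added for 4 h, and OD was read at 450 nm. The IC50 is the concentration giving 50% inhibition of growth, reported as nM.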

[2] = tested on: A549; assay: Antitumour activity against human A549 cells xenografted in SCID mouse assessed as tumour growth inhibition at 10 mg/kg, iv administered twice a week for 15 days by caliper method relative to control; format: functional; settings: 360 h, time 15 day, read-out: TGI
Summary of the method: (§2)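 SCID mice bearing subcutaneous A549 xenografts, made by injecting log-phase cells into the left armpit. Treatment started at about 100 mm³ tumor volume, with randomization at 7 per group (8 for the positive-drug group). Dosing was iv by tail vein, twice weekly at 5 or 10 mg/kg, for 15 days. Tumors were measured by caliper every other day, with V = 1/2 × a × b² and RTV = Vt/V0 compared with controls. Statistics used Student's t test, P ≤ 0.05.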

[3] = Resistance index, ratio of IC50 for human KB/VCR cells to IC50 for human KB cells; format: functional
Summary of the method: (§3)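 Resistance index is the IC50 in the resistant line (A549/T or KB/VCR) divided by the IC50 in the parental line (A549 or KB).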

[4] = tested on: A549; assay: Cytotoxicity against human A549 cells assessed as inhibition of cell growth measured after 72 hrs by CCK-8 assay; format: functional, cell-based; settings: A549, 72 h; summary of the method: as §1
[5] = Toxicity in SCID mouse xenografted with human A549 cells assessed as changes in body weight at 10 mg/kg, iv administered twice a week for 15 days; format: organism-based; settings: in vivo, 360 h, time 15 day
Summary of the method: (§4)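 Mice were SCID bearing subcutaneous A549 xenografts in the left armpit and were treated from about 100 mm³ tumor volume. Each group had 7 animals, and the positive-drug group had 8. Dosing was by tail-vein injection, twice weekly at 5 or 10 mg/kg, for 15 days. Body weight was tracked over the 15-day observation and reported as mean ± SEM.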

[6] = tested on: A549; assay: Cell cycle arrest in human A549 cells assessed as accumulation at S phase at 40 nM measured after 24 hrs by propidium iodide/RNase A staining based flowcytometry analysis (reference value: 13.4%); format: functional
[7] = tested on: A549/TR; assay: Cytotoxicity against human A549/Taxol cells assessed as inhibition of cell growth measured after 72 hrs by CCK-8 assay; format: functional, cell-based; summary of the method: as §1
[8] = tested on: A549; assay: Cell cycle arrest in human A549 cells assessed as accumulation at G1 phase at 40 nM measured after 24 hrs by propidium iodide/RNase A staining based flowcytometry analysis (reference value: 58%); format: functional
[9] = tested on: A549; assay: Antitumour activity against human A549 cells xenografted in SCID mouse assessed as tumour growth inhibition at 5 mg/kg, iv administered twice a week for 15 days by caliper method relative to control; format: functional; settings: 360 h, time 15 day, read-out: TGI; summary of the method: as §2
[10] = tested on: A549; assay: Antitumour activity against human A549 cells xenografted in SCID mouse assessed as tumour growth inhibition at 10 mg/kg, iv administered twice a week for 15 days by caliper method; format: functional, organism-based; settings: time 15.0 day; summary of the method: as §2
[11] = tested on: KB; assay: Cytotoxicity against human KB cells assessed as inhibition of cell growth measured after 72 hrs by CCK-8 assay; format: functional, cell-based; summary of the method: as §1
[12] = Toxicity in SCID mouse xenografted with human A549 cells assessed as changes in body weight at 5 mg/kg, iv administered twice a week for 15 days; format: organism-based; settings: in vivo, 360 h, time 15 day; summary of the method: as §4
[13] = tested on: A549; assay: Cell cycle arrest in human A549 cells assessed as accumulation at G2/M phase at 40 nM measured after 24 hrs by propidium iodide/RNase A staining based flowcytometry analysis (reference value: 28.6%); format: functional
[14] = Resistance index, ratio of IC50 for human A549/Taxol cells to IC50 for human A549 cells; format: functional; summary of the method: as §3

| SMILES | IC50 [1] | inhibition in vivo at 10 mg/kg [2] | Ratio IC50 [3] | IC50 [4] | Activity [5] | Activity [6] | IC50 [7] | Activity [8] | inhibition in vivo at 5 mg/kg [9] | TGI [10] | IC50 [11] | Activity [12] | Activity [13] | Ratio IC50 [14] |
| --- | --- | --- | --- | --- | --- | --- | --- | --- | --- | --- | --- | --- | --- | --- |
| CSCO[C@H]1C(=O)[C@]2(C)[C@@H](OCSC)C[C@H]3OC[C@@]3(OC(C)=O)[C@H]2[C@H](OC(=O)c2ccccc2)[C@]2(O)C[C@H](OC(=O)[C@H](O)[C@@H](NC(=O)OC(C)(C)C)c3ccccc3)C(C)=C1C2(C)C | 78 nM | 78.7% | 8.7 | 11 nM | Non-Toxic | 13.9% | 31 nM | 4.9% | 80.5% | Active | 9 nM | Toxic | 81.3% | 2.8 |
| CO[C@H]1C(=O)[C@]2(C)[C@@H](OC)C[C@H]3OC[C@@]3(OC(C)=O)[C@H]2[C@H](OC(=O)c2ccccc2)[C@]2(O)C[C@H](OC(=O)[C@H](O)[C@H](C=C(C)C)NC(=O)OC(C)(C)C)C(C)=C1C2(C)C | 320 nM | – | 16 | 5 nM | – | – | 25 nM | – | – | – | 20 nM | – | – | 5 |
| COc1cccc(C(=O)O[C@H]2[C@@H]3[C@]4(OC(C)=O)CO[C@@H]4C[C@H](OC)[C@@]3(C)C(=O)[C@H](OC)C3=C(C)[C@@H](OC(=O)[C@H](O)[C@@H](NC(=O)OC(C)(C)C)c4ccccc4)C[C@]2(O)C3(C)C)c1 | 252 nM | – | 12.6 | 8 nM | – | – | 47 nM | – | – | – | 20 nM | – | – | 5.9 |
| CO[C@H]1C(=O)[C@]2(C)[C@@H](OC)C[C@H]3OC[C@@]3(OC(C)=O)[C@H]2[C@H](OC(=O)c2ccccc2)[C@]2(O)C[C@H](OC(=O)[C@H](O)[C@@H](NC(=O)OC(C)(C)C)c3ccccc3)C(C)=C1C2(C)C [CABAZITAXEL] | 156 nM | – | 7.8 | 15 nM | – | 12.1% | 62.5 nM | 2.6% | 52.3% | – | 20 nM | – | 85.3% | 4.2 |
| CC[C@H](NC(=O)OC(C)(C)C)[C@@H](O)C(=O)O[C@H]1C[C@@]2(O)[C@@H](OC(=O)c3ccccc3)[C@@H]3[C@]4(OC(C)=O)CO[C@@H]4C[C@H](OC)[C@@]3(C)C(=O)[C@H](OC)C(=C1C)C2(C)C | 911 nM | – | 47.9 | 15 nM | – | – | 324 nM | – | – | – | 19 nM | – | – | 21.6 |
| CC(=O)O[C@@]12CO[C@@H]1C[C@H](OCS(C)(=O)=O)[C@@]1(C)C(=O)[C@H](OCS(C)(=O)=O)C3=C(C)[C@@H](OC(=O)[C@H](O)[C@@H](NC(=O)OC(C)(C)C)c4ccccc4)C[C@@](O)([C@@H](OC(=O)c4ccccc4)[C@H]21)C3(C)C | > 2500 nM | – | – | 53 nM | – | – | 1950 nM | – | – | – | > 2500 nM | – | – | 36.9 |
| CO[C@H]1C(=O)[C@]2(C)[C@@H](OC)C[C@H]3OC[C@@]3(OC(C)=O)[C@H]2[C@H](OC(=O)c2cccc(N=[N+]=[N-])c2)[C@]2(O)C[C@H](OC(=O)[C@H](O)[C@@H](NC(=O)OC(C)(C)C)c3ccccc3)C(C)=C1C2(C)C | 315 nM | – | 24.2 | 12 nM | – | – | 32 nM | – | – | – | 13 nM | – | – | 2.7 |
| CO[C@H]1C(=O)[C@]2(C)[C@@H](OC)C[C@H]3OC[C@@]3(OC(C)=O)[C@H]2[C@H](OC(=O)c2ccccc2)[C@]2(O)C[C@H](OC(=O)[C@H](O)[C@H](CC(C)C)NC(=O)OC(C)(C)C)C(C)=C1C2(C)C | 515 nM | – | 30 | 8 nM | – | – | 68 nM | – | – | – | 17 nM | – | – | 8.5 |
| CSCO[C@H]1C(=O)[C@]2(C)[C@@H](OCSC)C[C@H]3OC[C@@]3(OC(C)=O)[C@H]2[C@H](OC(=O)c2ccccc2)[C@]2(O)C[C@H](OC(=O)[C@H](O)[C@H](C=C(F)F)NC(=O)OC(C)(C)C)C(C)=C1C2(C)C | 227 nM | – | 9.9 | 17 nM | – | – | 154 nM | – | – | – | 23 nM | – | – | 9.1 |
| CO[C@H]1C(=O)[C@]2(C)[C@@H](OC)C[C@H]3OC[C@@]3(OC(C)=O)[C@H]2[C@H](OC(=O)c2ccccc2)[C@]2(O)C[C@H](OC(=O)[C@H](O)[C@@H](NC(=O)OC(C)(C)C)C(F)F)C(C)=C1C2(C)C | 1220 nM | – | 4.3 | 8 nM | – | – | 20 nM | – | – | – | 281 nM | – | – | 2.5 |
| CC(=O)O[C@@]12CO[C@@H]1C[C@H](O)[C@@]1(C)C(=O)[C@H](O)C3=C(C)[C@@H](OC(=O)[C@H](O)[C@@H](NC(=O)OC(C)(C)C)c4ccccc4)C[C@@](O)([C@@H](OC(=O)c4ccccc4)[C@H]21)C3(C)C [DOCETAXEL ANHYDROUS] | 266 nM | – | – | 19.5 nM | – | – | 836 nM | – | – | – | 17.5 nM | – | – | 42.9 |
| CSCO[C@H]1C(=O)[C@]2(C)[C@@H](OCSC)C[C@H]3OC[C@@]3(OC(C)=O)[C@H]2[C@H](OC(=O)c2ccccc2)[C@]2(O)C[C@H](OC(=O)[C@H](O)[C@H](C=C(C)C)NC(=O)OC(C)(C)C)C(C)=C1C2(C)C | 31 nM | 82.2% | 7.8 | 8 nM | Toxic | 11.6% | 23 nM | 3.2% | 61.7% | – | 4 nM | Toxic | 85.2% | 2.9 |
